Bioassay records from PubChem.
Rows were chosen to be rich in hits. Some 29% of all compounds tested hit in one or more screens of this group.
CYP2C19 inh = human CYP2C19 inhibition | P33261 | CYP2C19 Supersomes, luciferin-H EGE luminescence, 30 min | inhibition, % at 5 µM | 21% of 96,000 active;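 active = CYP2C19 inhibition above a set limit at 5 µM in the primary screen, cut at about 50% in these data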
CYP2C9 act = activators of human CYP2C9 | recombinant CYP2C9, luciferin-H conversion, luminescence; stronger effect = higher value; factor 1 = untreated enzyme, 0 = blocked | P11712 | 1.4% of 96,000 active | activation factor at 5 µM | AID 1024;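 active = activation factor of 2 or more for CYP2C9 at a 5 µM dose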
Target sequence (P11712 whole entry, looked up): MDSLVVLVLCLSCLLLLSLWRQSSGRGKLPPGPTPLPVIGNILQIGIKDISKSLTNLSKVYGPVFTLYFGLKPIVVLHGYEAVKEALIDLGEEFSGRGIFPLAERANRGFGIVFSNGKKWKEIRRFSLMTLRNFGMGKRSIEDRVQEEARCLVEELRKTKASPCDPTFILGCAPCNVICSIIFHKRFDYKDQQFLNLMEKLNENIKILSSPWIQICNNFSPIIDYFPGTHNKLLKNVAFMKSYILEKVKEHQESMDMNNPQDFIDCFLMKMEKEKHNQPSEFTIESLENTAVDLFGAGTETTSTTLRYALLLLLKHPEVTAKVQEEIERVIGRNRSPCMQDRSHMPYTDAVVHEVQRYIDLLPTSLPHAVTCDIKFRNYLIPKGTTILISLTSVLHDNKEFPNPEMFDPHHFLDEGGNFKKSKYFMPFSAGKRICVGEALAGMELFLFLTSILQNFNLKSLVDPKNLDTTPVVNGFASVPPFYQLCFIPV
tolC growth inh = E. coli tolC mutant growth inhibition; E. coli BW25113 tolC mutant growth, OD615; growth inhibition, % at 10 µM (by protocol); AID 573; 2.2% of 65,000 active;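 active = growth inhibition at or above a cutoff equal to the mean over every tested compound plus 3 SD, cut at about 60% in these data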;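 note: growth measured after 20 h incubation at 37 °C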
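Test system: tolC-deleted E. coli BW25113 | Medium: LB with kanamycin 50 µg/mL | Compound dosing: Single concentration, 10 µM final per compound | Schedule: 37 °C, 20 h exposure | Measured by: OD at 615 nm | Evaluation: Percent growth inhibition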
CYP2C19 activ = activators of human cytochrome P450 2C19. recombinant CYP2C19, luciferin-H EGE luminescence; stronger effect = higher value; 0 = fully inhibited enzyme, 1 = untreated enzyme. P33261. activation factor at 5 µM. 96,000 tested, under 10 active. AID 1025;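 active = activation factor of at least 2 at 5 µM in the primary screen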
CYP2C9 inhib = human CYP2C9 inhibition; CYP2C9 Supersomes, luciferin-H conversion, luminescence; inhibition, % at 5 µM; 20% of 96,000 active; AID 777;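 active = blocking of liver enzyme CYP2C9 beyond about 50% at 5 µM, limit read from the data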
E coli WT exp = E. coli BW25113 growth inhibition, expanded screen | OD600 absorbance | growth inhibition, % at 100 µM | 0.15% of 98,000 active;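 active = growth inhibition above about 50% at one test dose, limit read from the data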;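 note: growth measured after 20 h incubation at 37 °C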
Numbers stand for hits; 0 = inactive; - = not tested or not shown.

SMILES	CYP2C19 inh	CYP2C9 act	tolC growth inh	CYP2C19 activ	CYP2C9 inhib	E coli WT exp
CCN(CC)CCCN1C(=O)c2oc3ccccc3c(=O)c2C1c1cccs1 (stereo not drawn)	0	0	-	0	0	0
O=C(Cc1ccc(S(=O)(=O)N2CCCC2)s1)Nc1nc2c(s1)CCCC2	0	0	0	0	0	0
CN(c1ccc(OCC(=O)Nc2ccc3[nH]c(=O)[nH]c3c2)cc1)S(=O)(=O)c1ccc(Cl)cc1	0	0	-	0	62	0
CCOc1cc2c3c(c1)C1(C(=O)N3C(C)(C)C=C2C)C(C#N)=C(N)Oc2cc(O)ccc21 (stereo not drawn)	0	0	0	0	56	0
O=C(COc1ccc(Br)cc1CO)Nc1ccccc1F	95.4	0	0	0	66.6	0
Cc1cc(C)n(CCn2nc(C)cc2C)n1	0	0	0	0	0	0
CC(NS(=O)(=O)c1ccc(CCC(=O)NCc2cccnc2)cc1)c1ccccc1 (stereo not drawn)	58	0	-	0	71	0
O=C(CN(Cc1ccco1)C(=O)CNS(=O)(=O)c1ccc(Cl)cc1)NCc1ccc(F)cc1	-	-	0	-	-	-
C/C(N)=C(/C#N)C(=O)COC(=O)c1ccncc1	65	0	0	0	0	0
O=C1C2C3C=CC(C3=C3CCCCC3)C2C(=O)N1Cc1ccccc1 (stereo not drawn)	0	0	0	0	55	0
O=C(NCc1ccc2c(c1)OCO2)c1cc(-c2ccccc2Cl)on1	0	0	-	0	0	0
Cc1ccc(-c2nc3ncccn3c2NC2CCCC2)o1	0	0	0	0	0	0
CCc1nccn1S(=O)(=O)c1ccc(OC)c(C)c1C	71	0	-	0	0	0
Cc1cc(C)n(-c2ncc(-c3ccccc3)nn2)n1	0	0	0	0	0	0
O=c1nc(NCc2ccco2)sc2ncccc12	0	0	0	0	0	0
C=CCSc1nnc(-c2c[nH]c3ccccc23)n1CC	79	0	0	0	0	0
CCCCSCCCNC(=O)CS(=O)Cc1nc(-c2cccc(C)c2)oc1C (stereo not drawn)	85	0	0	0	78	0
O=C(c1ccc(C(=O)N2CCN(c3ccccc3F)CC2)nc1)N1CCN(c2ccccc2F)CC1	-	-	0	-	-	-
O=C(OCCN(C1=NS(=O)(=O)c2ccccc21)c1ccccc1Cl)c1ccc(Cl)cc1	0	0	-	0	87	0
Cc1nn(Cc2c(F)c(F)c(F)c(F)c2F)c(C)c1NC(=O)c1cccc(COc2ccc(Cl)cc2)c1	0	0	-	0	0	0
CCOC(=O)CC1C(=O)NCCN1S(=O)(=O)c1cc(Cl)c(Cl)cc1Cl (stereo not drawn)	61.5	0	-	0	0	0
CCC(C)c1ccc(OCCCCN2CCOCC2)cc1 (stereo not drawn)	57	0	-	0	0	0
Nc1ccc(C(=O)c2ccccc2C(=O)O)cc1Cl	0	0	0	0	0	0
O=S(=O)(Nc1ncn[nH]1)c1ccc(Cl)cc1	83	0	-	0	0	0
NC(=O)N1c2ccccc2C=Cc2ccccc21	-	-	0	-	-	-
SMILES	CYP2C19 inh	CYP2C9 act	tolC growth inh	CYP2C19 activ	CYP2C9 inhib	E coli WT exp
Cc1ccc(-c2cc(-c3nnc(SCC(=O)NCC(C)C)n3N)c3ccccc3n2)cc1	0	0	-	0	78.2	0
CC(=O)N1CCN(C2=Nc3cccc4cccc2c34)CC1	0	0	0	0	0	0
O=C(CN1CCOc2ccccc21)N1CCCC1	-	-	0	-	-	-
CC(=O)C1=C(O)C=C(c2ccco2)CC1c1ccco1 (stereo not drawn)	50	0	0	0	51	0
O=C1CCC/C1=c1\s/c(=C\c2cccnc2)c(=O)n1-c1ccccc1	0	0	0	0	0	0
CC1CN(C2CCN(S(=O)(=O)c3ccc4ccccc4c3)CC2)CC(C)O1 (stereo not drawn)	0	0	0	0	0	0
COc1ccc2cnn(CCOc3ccccc3)c(=O)c2c1OC	0	0	0	0	0	0
COc1ccc(N(CC(=O)N2c3ccccc3CC2C)S(=O)(=O)c2c(C)nn(C)c2C)cc1 (stereo not drawn)	80	0	0	0	77	0
CC(=O)N1CCN(c2nc(-c3ccco3)c3c(c2C#N)CC(C)(C)SC3)CC1	0	0	-	0	77.7	0
CCOC(=O)N1CCN(S(=O)(=O)c2ccc(OCC)cc2)CC1	76.5	0	-	0	0	0
Cc1ccc(NC(=O)CN2C(=O)S/C(=C\c3cc(C)n(C)c3C)C2=O)cc1	56.9	0	-	0	0	0
CC1CCN(C(=O)c2scc3c2OCCO3)CC1	0	0	0	0	0	0
CCO/C=C/C(O)(CNC(=O)COc1ccccc1F)C(F)(F)F (stereo not drawn)	85	0	0	0	0	0
COCCCNC(=O)CCn1c(=O)c2ccccc2n(CC(=O)Nc2ccccc2C)c1=O	0	0	0	0	0	0
COc1ccc(-n2c3c(cc(C(=O)N4CCCCC4)c2=O)C(=O)CC(C)(C)C3)cc1	0	0	0	0	0	0
COc1ccc(C(=O)COC(=O)CN2C(=O)NC(C)(C)C2=O)cc1OC	0	0	0	0	0	0
CC1CCN(CCc2nc3cc(NC(=O)NC4CCCCC4)ccc3n2C)CC1	0	0	-	0	0	0
CCOCCNC(=O)c1ccc2c3c(cccc13)CC2	0	3.4	-	0	0	0
NC(=O)c1ccsc1NC(=O)c1cccs1	-	-	0	-	-	-
Cc1cc(-c2nnc3n2CCCCC3)c(C)n1-c1ccccc1	0	0	0	0	51	0
COc1ccc(Cl)cc1NC(=O)CCN1CCN(C)CC1	0	0	-	0	0	0
CCOC(=O)C1CCN(CC(=O)N2C(C)CCCC2C)CC1 (stereo not drawn)	63	0	0	0	0	0
CC(C)(C)C(=O)Nc1ccccc1N1CCN(C(=O)c2ccc(Cl)cc2)CC1	76.4	0	0	0	75.0	0
Cn1c(=N)n(CC(=O)C(C)(C)C)c2ccccc21	0	0	0	0	0	0
Cc1ccccc1C1CC(c2ccccc2)Nc2ncnn21 (stereo not drawn)	0	0	0	0	0	0
SMILES	CYP2C19 inh	CYP2C9 act	tolC growth inh	CYP2C19 activ	CYP2C9 inhib	E coli WT exp
O=S(=O)(NCc1ccccc1)c1ccc(Cl)cc1	80	0	-	0	72	0
Cc1cc(Cl)ccc1OCc1n[nH]c(=S)n1C1CCCCC1	80.6	0	-	0	96.2	0
COC(=O)c1c(NC(=O)c2ccco2)sc2c1C(C(=O)OC)CC2 (stereo not drawn)	0	0	0	0	61.5	0
CCOC(=O)Nc1sc2c(c1C#N)CCCC2	0	0	-	0	0	0
O=C(Cn1nnc2ccccc2c1=O)NC1CCCc2ccccc21 (stereo not drawn)	0	0	0	0	0	0
CCC(C)NC(=O)c1ccc(CS(=O)(=O)Cc2ccc(Cl)cc2)o1 (stereo not drawn)	67	0	-	0	63	0
